The text below walks through data of ChEMBL document CHEMBL1145795, “Design, synthesis, and evaluation of analogues of 3,3,3-trifluoro-2-hydroxy-2-phenyl-propionamide as orally available general anesthetics” (J Med Chem, 2003).

The subject of experiment [1] is Rattus norvegicus. The experiment can be described thus: Compound was tested for blood pressure in rat at dose 60 mg/kg administered intraperitoneally. The experiment is classed as functional. The settings on record: route intraperitoneal. In outline:
(§1)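 Rats were isoflurane-induced, intubated and ventilated, with femoral arterial and venous lines and normothermia. Baseline MAC was taken by tail clamp for 1 min, stepping isoflurane by 0.1% with 12–15 min equilibration. MAC was the midpoint between movement and no movement. The compound (60 mg/kg) was sonicated in 3 mL peanut oil and given ip. MAC was redetermined at 30 min and 1 h. Blood pressure was recorded; values are given as mean ± SEM.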

Experiment [2] has as its system Rattus norvegicus. The experiment can be described thus: Compound was tested for minimum alveolar concentration in rat at dose 60 mg/kg administered intraperitoneally. The experiment is classed as functional. The following applies: route intraperitoneal. Put shortly:
as §1

The species named for experiment [3] is Rattus norvegicus. The experiment in a line: Compound was tested for anticonvulsant activity by measuring the therapeutic index by maximal electroshock in rat. Format: functional. In outline: (§2)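 NINDS ADD Phase II quantification with oral dosing. […] Therapeutic index is rotarod TD50 divided by the MES or scMET ED50.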
Experiment [4] relates to Rattus norvegicus. The experiment in a line: Compound was tested for anticonvulsant activity against subcutaneous metrazole in rat. Format: functional. The following applies: sc. Put shortly:
as §2

Experiment [5] is filed under the species Rattus norvegicus. The experiment in a line: Compound was tested for anticonvulsant activity against maximal electroshock in rat. Format: functional. Put shortly: as §2
The species named for experiment [6] is Rattus norvegicus. The experiment can be described thus: Compound was tested for anticonvulsant activity using rotarod method in rat. The experiment is classed as functional. Put shortly: as §2
The test system of experiment [7] is Mus musculus. The experiment in a line: Compound was tested for anticonvulsant activity using rotarod method at dose 100 mg/kg in time 0.5 hr in mice administered subcutaneously. The experiment is classed as functional. The following applies: route subcutaneous. Put shortly: (§3)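 NINDS ADD rotarod neurotoxicity screen in mice at 0.5 h and 4 h post-dose. The score is inability to grasp the rotating rod; loss of righting reflex after falling was also noted.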

Experiment [8] deals with Mus musculus. The experiment can be described thus: Compound was tested for anticonvulsant activity using rotarod method at dose 300 mg/kg in time 4 hr in mice administered subcutaneously. The experiment is classed as functional. The following applies: route subcutaneous. In outline:
as §3

In experiment [9] the test system is HEK293. The experiment in a line: Effect on HEK293 cells co-expressing voltage-gated Na+ channel rNav 1.3 and beta-3 at 10 uM; NE=No effect. The experiment is classed as functional, cell-based. Put shortly:
(§4)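 rNaV1.3 coexpressed with β3 in HEK293 cells (and Xenopus oocytes), exposed to 10 µM or 100 µM and assessed for Na+ channel block.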

Experiment [10] concerns Mus musculus. The experiment in a line: Compound was tested for anticonvulsant activity against subcutaneous metrazole at dose 30 mg/kg in time 0.5 hr in mice administered subcutaneously. The experiment is classed as functional. In outline:
(§5)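 Run by the NINDS ADD program in mice, challenged with maximal electroshock or subcutaneous metrazol at 0.5 h and 4 h after dosing. Protection is scored per animal (e.g. […], 5 for scMet at 100 mg/kg).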

Experiment [11] has as its system Mus musculus. The experiment can be described thus: Compound was tested for anticonvulsant activity against subcutaneous metrazole at dose 300 mg/kg in time 4 hr in mice administered subcutaneously. The experiment is classed as functional. In outline:
as §5

Experiment [12] addresses Gamma-aminobutyric acid receptor subunit gamma-1 (Rattus norvegicus) (UniProt P23574). The experiment can be described thus: Enhanced 10 uM GABA-A receptor currents in rat hippocampal neurons; NE=no effect. The following applies: Hippocampus. Format: functional, tissue-based. Put shortly: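 Peak current is expressed as percent of the GABA-alone control. Concentration–response was fitted to a four-parameter logistic; values are given as mean ± SEM.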

Experiment [13] deals with Rattus norvegicus. The experiment in a line: Compound was tested for isoflurane minimum alveolar concentration in rat at dose 60 mg/kg administered intraperitoneally. The experiment is classed as functional. The following applies: route intraperitoneal. In outline: as §1
Experiment [14] deals with HEK293. The experiment can be described thus: Effect on HEK293 cells co-expressing voltage-gated Na+ channel rNav 1.3 and beta-3 at 100 uM; NE=No effect. Format: functional, cell-based. Put shortly:
as §4

In experiment [15] the target is Protein kinase C (PKC) (Homo sapiens) (UniProt O94806+P41743+P17252+P05129+Q05655+P05771+Q05513+Q02156+P24723+Q15139+Q04759). The experiment in a line: Inhibition of protein kinase C at 100 uM; NE=no effect. Format: protein assay.
The test system of experiment [16] is Mus musculus. The experiment in a line: Compound was tested for anticonvulsant activity against maximal electroshock at dose 100 mg/kg in time 0.5 hr in mice administered subcutaneously. The settings on record: route subcutaneous. The experiment is classed as functional. In outline: as §5
For experiment [17], the system named is Mus musculus. The experiment in a line: Compound was tested for anticonvulsant activity against subcutaneous metrazole at dose 30 mg/kg in time 4 hr in mice administered subcutaneously. Format: functional. Put shortly: as §5
Experiment [18] concerns Mus musculus. The experiment in a line: Compound was tested for anticonvulsant activity against maximal electroshock at dose 300 mg/kg in time 0.5 hr in mice administered subcutaneously. The following applies: route subcutaneous. Format: functional. Put shortly: as §5
For experiment [19], the system named is Mus musculus. The experiment in a line: Compound was tested for anticonvulsant activity against maximal electroshock at dose 30 mg/kg in time 4 hr in mice administered subcutaneously. The following applies: route subcutaneous. Format: functional. In outline:
as §5

Experiment [20] has as its system Mus musculus. The experiment can be described thus: Compound was tested for anticonvulsant activity using rotarod method at dose 300 mg/kg in time 0.5 hr in mice administered subcutaneously. Format: functional. The following applies: route subcutaneous. In outline:
as §3

In experiment [21] the test system is Mus musculus. The experiment can be described thus: Compound was tested for anticonvulsant activity against maximal electroshock at dose 300 mg/kg in time 4 hr in mice administered subcutaneously. The settings on record: route subcutaneous. The experiment is classed as functional. In outline: as §5
Experiment [22] concerns Mus musculus. The experiment can be described thus: Compound was tested for anticonvulsant activity against maximal electroshock at dose 100 mg/kg in time 4 hr in mice administered subcutaneously. The experiment is classed as functional. The following applies: route subcutaneous. Put shortly:
as §5

For experiment [23], the system named is Mus musculus. The experiment in a line: Compound was tested for anticonvulsant activity against subcutaneous metrazole at dose 300 mg/kg in time 0.5 hr in mice administered subcutaneously. Format: functional. In outline:
as §5

Experiment [24] has as its system Mus musculus. The experiment in a line: Compound was tested for anticonvulsant activity against subcutaneous metrazole at dose 100 mg/kg in time 0.5 hr in mice administered subcutaneously. The experiment is classed as functional. In outline: as §5
The subject of experiment [25] is HEK293. The experiment can be described thus: Inhibition of rat TASK-1 and TASK-3-leak K+ channels expressed in HEK293 cells at 100 uM; NE denotes no effects. The experiment is classed as functional, cell-based.
Experiment [26] deals with Rattus norvegicus. The experiment in a line: Compound was tested for anticonvulsant activity by measuring the therapeutic index by subcutaneous metrazole in rat. Format: functional. In outline:
as §2

Experiment [27] deals with Mus musculus. The experiment can be described thus: Compound was tested for anticonvulsant activity against maximal electroshock at dose 30 mg/kg in time 0.5 hr in mice administered subcutaneously. Format: functional. The following applies: route subcutaneous. In outline:
as §5

Experiment [28] concerns Mus musculus. The experiment in a line: Compound was tested for anticonvulsant activity against subcutaneous metrazole at dose 100 mg/kg in time 4 hr in mice administered subcutaneously. The experiment is classed as functional. In outline: as §5
For experiment [29], the system named is Mus musculus. The experiment in a line: Compound was tested for anticonvulsant activity using rotarod method at dose 100 mg/kg in time 4 hr in mice administered subcutaneously. The experiment is classed as functional. The settings on record: route subcutaneous. In outline: as §3
The target in experiment [30] is T1, Sodium channel protein type 4 subunit alpha (Homo sapiens, UniProt P35499). The experiment in a line: Inhibition of sodium channels through phasic blockade. Format: functional.
T1 sequence (P35499 whole entry): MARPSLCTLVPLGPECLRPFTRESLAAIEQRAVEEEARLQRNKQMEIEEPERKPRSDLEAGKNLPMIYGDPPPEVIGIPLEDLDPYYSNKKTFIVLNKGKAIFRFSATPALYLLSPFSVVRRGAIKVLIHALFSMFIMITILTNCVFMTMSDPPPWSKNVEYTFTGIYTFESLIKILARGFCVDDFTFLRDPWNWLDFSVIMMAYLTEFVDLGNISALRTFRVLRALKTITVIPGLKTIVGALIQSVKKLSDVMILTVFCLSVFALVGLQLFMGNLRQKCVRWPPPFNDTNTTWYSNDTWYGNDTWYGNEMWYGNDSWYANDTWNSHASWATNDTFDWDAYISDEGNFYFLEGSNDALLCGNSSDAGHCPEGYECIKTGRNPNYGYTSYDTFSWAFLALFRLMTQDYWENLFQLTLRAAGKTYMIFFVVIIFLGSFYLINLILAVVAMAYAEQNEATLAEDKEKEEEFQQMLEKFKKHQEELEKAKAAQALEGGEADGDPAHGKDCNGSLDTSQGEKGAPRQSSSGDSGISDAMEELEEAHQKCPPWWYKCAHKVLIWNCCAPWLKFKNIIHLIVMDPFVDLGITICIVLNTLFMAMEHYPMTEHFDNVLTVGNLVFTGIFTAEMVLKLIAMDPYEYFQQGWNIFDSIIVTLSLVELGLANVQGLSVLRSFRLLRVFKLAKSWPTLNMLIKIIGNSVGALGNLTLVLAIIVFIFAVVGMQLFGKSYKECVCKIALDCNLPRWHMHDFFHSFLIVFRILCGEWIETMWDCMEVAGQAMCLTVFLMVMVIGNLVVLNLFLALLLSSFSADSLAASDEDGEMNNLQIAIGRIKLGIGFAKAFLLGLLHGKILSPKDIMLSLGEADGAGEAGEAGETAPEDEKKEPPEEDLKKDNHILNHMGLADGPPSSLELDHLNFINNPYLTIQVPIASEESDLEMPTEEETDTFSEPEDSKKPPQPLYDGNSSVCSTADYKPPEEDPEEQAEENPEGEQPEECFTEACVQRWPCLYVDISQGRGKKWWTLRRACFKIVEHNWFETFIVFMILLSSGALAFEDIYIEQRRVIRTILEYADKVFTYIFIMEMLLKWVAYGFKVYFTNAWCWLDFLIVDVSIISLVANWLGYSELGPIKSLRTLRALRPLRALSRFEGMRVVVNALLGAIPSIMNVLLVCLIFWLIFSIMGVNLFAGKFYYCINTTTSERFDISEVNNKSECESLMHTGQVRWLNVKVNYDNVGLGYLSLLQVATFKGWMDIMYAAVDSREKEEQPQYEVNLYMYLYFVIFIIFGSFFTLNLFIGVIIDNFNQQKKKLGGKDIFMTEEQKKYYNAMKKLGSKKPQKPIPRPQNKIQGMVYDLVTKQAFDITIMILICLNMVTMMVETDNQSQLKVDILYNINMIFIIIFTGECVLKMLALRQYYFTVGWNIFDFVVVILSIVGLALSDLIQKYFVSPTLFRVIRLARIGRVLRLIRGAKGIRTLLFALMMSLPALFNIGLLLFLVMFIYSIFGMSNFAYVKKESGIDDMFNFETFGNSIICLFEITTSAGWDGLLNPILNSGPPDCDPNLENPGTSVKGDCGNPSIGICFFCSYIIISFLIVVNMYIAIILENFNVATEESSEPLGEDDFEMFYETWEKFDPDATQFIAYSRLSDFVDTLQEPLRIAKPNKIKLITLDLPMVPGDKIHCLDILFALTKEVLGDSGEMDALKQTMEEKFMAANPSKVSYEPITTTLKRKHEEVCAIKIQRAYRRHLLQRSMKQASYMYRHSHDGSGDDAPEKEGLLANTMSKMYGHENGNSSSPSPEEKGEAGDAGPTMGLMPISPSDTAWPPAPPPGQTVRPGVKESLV
Experiment [31] deals with T1, Sodium channel protein type 4 subunit alpha. The experiment can be described thus: Inhibition of sodium channels through tonic blockade. Format: functional.

The source made the active and inactive calls. The rule behind the calls is not given here. A value given as a limit tells only on which side of the number the result lay.

Chain of Gamma-aminobutyric acid receptor subunit gamma-1 (Rattus norvegicus) (P23574 whole entry): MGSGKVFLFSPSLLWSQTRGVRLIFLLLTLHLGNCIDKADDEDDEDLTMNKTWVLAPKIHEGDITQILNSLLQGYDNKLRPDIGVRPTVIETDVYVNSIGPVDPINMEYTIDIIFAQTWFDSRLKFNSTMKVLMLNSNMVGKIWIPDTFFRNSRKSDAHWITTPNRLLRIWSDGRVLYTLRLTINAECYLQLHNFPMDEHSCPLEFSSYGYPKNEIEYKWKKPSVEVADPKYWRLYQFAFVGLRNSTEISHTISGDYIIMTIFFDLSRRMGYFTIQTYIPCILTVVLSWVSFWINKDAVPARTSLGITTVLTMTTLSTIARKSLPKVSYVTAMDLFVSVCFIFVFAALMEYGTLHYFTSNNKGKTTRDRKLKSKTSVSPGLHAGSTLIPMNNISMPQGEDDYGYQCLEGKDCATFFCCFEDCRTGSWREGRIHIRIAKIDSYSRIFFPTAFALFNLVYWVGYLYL

The compound `NCC(O)(c1ccccc1)C(F)(F)F` (stereo not given) displayed a Mean blood pressure in the experiment on Rattus norvegicus [1] of 116 mmHg. The MAC reduction in the experiment on Rattus norvegicus [2] is -6.5%.
With `NC(=O)C(O)(Cc1ccccc1)C(F)(F)F` (stereo not given), in the experiment with Rattus norvegicus [1], the Mean blood pressure was 111 mmHg. For the same compound, in the experiment on Rattus norvegicus [2], the MAC reduction was determined as 0%.
The matching figures for `NC(=O)C(O)(CC(F)(F)F)c1ccccc1` (stereo not given): 107 mmHg and -11%.
`O=C1NC(=O)C(c2ccccc2)(c2ccccc2)N1` [PHENYTOIN] had a T.I. in the experiment listed under Rattus norvegicus [3] of 6.9. The 50% effective dose (ED50) with Rattus norvegicus [4] was > 300 mg/kg; in the experiment filed under Rattus norvegicus [5], 9.5 mg/kg; in the experiment filed under Rattus norvegicus [6] it was 66 mg/kg.
In the case of `NC(=O)C(O)(c1ccccc1)C(F)(F)F` (stereo not given), the Protection in the experiment on Mus musculus [7] was determined as 4; in the experiment with Mus musculus [8], 2; in the experiment with Mus musculus [10], 0; with Mus musculus [11], 1; with Mus musculus [16], 3; in the experiment with Mus musculus [17], 0. Besides, the Protection came out at 1 in the experiment with Mus musculus [18]; 0 with Mus musculus [19]; 4 with Mus musculus [20]; 1 in the experiment on Mus musculus [21]; 3 in the experiment with Mus musculus [22]; 1 in the experiment on Mus musculus [23]. Further, the Protection is 5 with Mus musculus [24], 0 in the experiment on Mus musculus [27], 0 in the experiment on Mus musculus [28] and 2 in the experiment with Mus musculus [29]. Moreover, the results for the T.I. in the experiment listed under Rattus norvegicus [3] and with Rattus norvegicus [26] were 10 and 2.6, respectively. Moreover, the result (with HEK293 [9]; with HEK293 [9] (Xenopus sp.); in [12]; with HEK293 [14]; in the experiment with HEK293 [14] (Xenopus sp.); in [15]) was inactive. Also, the result in the experiment with HEK293 [25] was inactive. The ED50 in the experiment with Rattus norvegicus [4] is 39 mg/kg; in the experiment filed under Rattus norvegicus [5] it was 9.9 mg/kg; in the experiment listed under Rattus norvegicus [6] it was 100 mg/kg. Further, the Volume reduction with Rattus norvegicus [13] is listed as 34%. Further, the Mean blood pressure with Rattus norvegicus [1] came to 119 mmHg. In addition, the MAC reduction in the experiment with Rattus norvegicus [2] was -34%.
`O=C1Nc2ccccc2C1(O)C(F)(F)F` (stereo not given): in the experiment with Rattus norvegicus [1], the Mean blood pressure turned out to be 113 mmHg. In addition, in the experiment with Rattus norvegicus [2], the MAC reduction was -4.3%.
The matching figures for `O=C(O)C(O)(c1ccccc1)C(F)(F)F` (stereo not given): 116 mmHg and -9.1%.
The matching figures for `NC(=O)C(O)(c1ccccc1)C(F)(F)Cl` (stereo not given): 81 mmHg and -43%.
With `CNC1(c2ccccc2Cl)CCCCC1=O` (stereo not given) [KETAMINE], the half-inhibitory concentration (IC50) in [30] was 2300 µM; in experiment [31] it was 800 µM.
Compound `CC(O)(C(N)=O)c1ccccc1` (stereo not given) [ATROLACTAMIDE] registered a Mean blood pressure in the experiment on Rattus norvegicus [1] of 127 mmHg. Also, the MAC reduction in the experiment with Rattus norvegicus [2] is on record as 0%.
The like results for `CN1C(=O)C(O)(C(F)(F)F)c2ccccc21` (stereo not given) were, in that order, 112 mmHg and -4.4%.
For the compound `NC(=O)C(OCc1ccccc1)(c1ccccc1)C(F)(F)F` (stereo not given), the Mean blood pressure in the experiment with Rattus norvegicus [1] is 121 mmHg. For the same compound, in the experiment with Rattus norvegicus [2], the MAC reduction is reported as -4.4%.
